Experimental data: ChEMBL document CHEMBL1132715, “Comparative molecular field analysis of hydantoin binding to the neuronal voltage-dependent sodium channel” (J Med Chem, 1999)

Columns and labels:
[1] = Partition coefficient (logP); assay type: physicochemical; conditions: octanol/water
[2] = biological target: Sodium channel alpha subunits; brain (Types I, II, III) (Rattus norvegicus, UniProt P04775+P04774+P08104); test: In vitro inhibition of Voltage-gated sodium channel by the displacement of [3H]batrachotoxin A 20-alpha-benzoate in rat brain cerebral cortex synaptoneurosomes; assay type: tissue-based
Procedure, shortened: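 Rat cerebral cortex gray matter synaptoneurosomes (~1 mg protein), washed in HEPES/choline chloride buffer pH 7.4 and stored at –70 °C. […] Filtration read-out; nonspecific binding taken with 300 μM veratridine. Points run in triplicate; IC50 by Probit analysis, using only 10–90% inhibition.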

logP ([1]; read-out: logP)	logP [1]	SMILES	IC50 [2] [µM]
0.96		O=C1NC(=O)C2(CCc3ccccc32)N1 (stereo unspecified)	
2.96		CCCCC1(c2cccc(C)c2)NC(=O)NC1=O (stereo unspecified)	
	2.96	CCCCC1(c2ccccc2C)NC(=O)NC1=O (stereo in doubt; 14b)	
1.46		O=C1NC(=O)C2(CCCc3ccccc32)N1 (stereo unspecified)	
2.96		CCCCC1(c2ccccc2C)NC(=O)NC1=O (stereo in doubt; 14a)	

The remaining lines, values behind:

SMILES	logP ([1]; read-out: logP)	logP [1]	IC50 [2] [µM]
O=C1NC(=O)C2(CCCCCc3ccccc32)N1 (stereo unspecified)	2.46		
CCCCC1(c2ccc(C)cc2)NC(=O)NC1=O (stereo unspecified)	2.96		
CCCCCCCCCC1(c2ccccc2)NC(=O)NC1=O (stereo unspecified)	4.96		5
CCCCCCC1(c2ccccc2)NC(=O)NC1=O (stereo unspecified)	3.4		13
CCN1C(=O)NC(=O)C1(C)c1ccccc1 (stereo unspecified)	2.02		
NC(=O)N1c2ccccc2C=Cc2ccccc21 [CARBAMAZEPINE]	2.13		
CCCCCCCC1(c2ccccc2)NC(=O)NC1=O (stereo unspecified)	3.96		5
CCCCCCCC(O)(C(N)=O)c1ccccc1 (stereo unspecified)	3.7		9
CC12C(=O)NC(=O)N1CCc1ccccc12 (stereo unspecified)	1.52		
O=C1NC(=O)C2(CCCCc3ccccc32)N1 (stereo unspecified)	1.96		
O=C1NC(=O)C(c2ccccc2)(C2CCCCC2)N1 (stereo unspecified)	2.96		58
